Screening data from PubChem BioAssay.
APJ ag: agonists of human apelin receptor APJ, primary screen, CHO-K1 cells, PathHunter beta-arrestin, luminescence | 330,000 tested, 0.11% active | 0% DMSO wells, 100% apelin | activation, % at 20 µM | P35414;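 active = activation more than six SD over the plate average, tested at 20 µM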
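Test system – PathHunter CHO-K1 APJ (AGTRL-1) beta-arrestin reporter cells · Input – 1000 cells/well · Compound – single test compound dose, 20 µM final, 1% DMSO · Times – compound stimulation 90 min at 25 °C, detection 60 min · Technique – beta-gal luminescence · Read-out basis – APJ–arrestin association signal · Control set – negative DMSO alone, positive Apelin-13 at 10 nM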
EBI2 antag: EBI2 receptor antagonists, beta-arrestin recruitment, primary screen, cell-based, luminescence, 7a,25-OHC stimulation, uHTS; 360,000 tested, 0.81% active; 7a,25-OHC stimulated; AID 651636, 2012; inhibition, % at 5 µM; in the data active = inhibition above about 38%;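 also: enzyme fragment complementation signal reports receptor beta-arrestin coupling in cells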
Target sequence (P32249 whole entry, looked up, the tested form may be a part): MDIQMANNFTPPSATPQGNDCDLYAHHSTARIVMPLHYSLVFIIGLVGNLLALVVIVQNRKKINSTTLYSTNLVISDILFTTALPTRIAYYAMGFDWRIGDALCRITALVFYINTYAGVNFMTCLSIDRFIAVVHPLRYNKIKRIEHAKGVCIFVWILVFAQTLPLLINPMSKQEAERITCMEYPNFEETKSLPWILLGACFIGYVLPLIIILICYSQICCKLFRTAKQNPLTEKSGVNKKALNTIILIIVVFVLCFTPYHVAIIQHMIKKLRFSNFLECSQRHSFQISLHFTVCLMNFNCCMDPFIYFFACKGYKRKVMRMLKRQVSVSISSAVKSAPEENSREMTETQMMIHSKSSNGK
CXCR6 inh: CXCR6 receptor inhibitors, primary screen, cell-based, beta-arrestin, luminescence, CHO-K1 PathHunter, 1536-well. inhibition, % at 20 µM. AID 602244, 2012. 360,000 tested, 0.36% active; in the data active = inhibition above about 34%, passing the limit was not always enough;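 also: antagonist mode with CXCL16 agonist at 10 nM final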
Target sequence (O00574 whole entry, looked up): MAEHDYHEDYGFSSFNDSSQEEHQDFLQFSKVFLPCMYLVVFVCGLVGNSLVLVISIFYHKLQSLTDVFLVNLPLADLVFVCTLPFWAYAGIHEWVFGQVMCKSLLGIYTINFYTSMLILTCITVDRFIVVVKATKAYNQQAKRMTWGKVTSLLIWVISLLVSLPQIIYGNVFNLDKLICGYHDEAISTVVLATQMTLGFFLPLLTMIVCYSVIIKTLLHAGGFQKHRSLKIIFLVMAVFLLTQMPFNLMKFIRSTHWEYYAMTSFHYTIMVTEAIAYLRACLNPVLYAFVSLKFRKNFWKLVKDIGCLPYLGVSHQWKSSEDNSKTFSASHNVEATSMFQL
APJ antagonist: antagonists of human apelin receptor APJ, primary screen, CHO-K1 cells, beta-arrestin complementation, luminescence; P35414; inhibition, % at 20 µM; 330,000 tested, 0.32% active; AID 2521, 2010;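 active = inhibition above about 40% at 20 µM, limit read from the data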;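 also: cells challenged with 10 nM apelin-13 agonist together with compound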
CCR6 antagonist: CCR6 receptor antagonists, primary screen, cell-based, CHO-K1, luminescence, beta-arrestin, uHTS; CHO-K1 CCR6 PathHunter beta-arrestin, CCL20-stimulated; inhibition, % at 20 µM; 340,000 tested, 0.49% active; AID 493098, 2011;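 active = compounds whose inhibition of the agonist-driven luminescence signal at 20 µM reaches about 50%, limit read from the data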;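 also: cells stimulated with CCL20 at 14 nM final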
Large screens that a line does not name were inactive. A selection: hits, their analogues and other compounds. The true share with any hit is near 1.5%.

Cc1ccc(N/C=C(/C#N)c2ccsc2)cc1	none
CCC(=O)Nc1ccc(C(=O)CSc2nnc(-c3ccc(NS(=O)(=O)CC)cc3)o2)cc1OC	none
O=C(Nc1ccc(Cc2ccncc2)cc1)c1ccc(S(=O)(=O)N2CCCC2)cc1	none
O=[N+]([O-])c1cc(O)c2ncccc2c1	CCR6 antagonist 54 (no result: EBI2 antag, CXCR6 inh)
CCOc1ccc2nc(NC(=O)c3ccccn3)sc2c1	EBI2 antag 60, CXCR6 inh 58, APJ antagonist 79, CCR6 antagonist 79
Cc1ccc(CNC(=O)C2CCCN2C(=O)Nc2ccc(F)cc2)cc1 (centres undefined)	none
O=C1C=CC(=O)N1c1ccccc1N1C(=O)C=CC1=O	CXCR6 inh 72.5, CCR6 antagonist 107.9 (no result: APJ ag, APJ antagonist)
N#C/C(=C\c1ccc(-c2ccc(F)cc2)o1)C(=O)Nc1nc(-c2cccs2)cs1	CCR6 antagonist 54.6
O=C1C=CC(=O)N1c1ccc(-c2nc3ccccc3o2)cc1	CXCR6 inh 60 (no result: APJ ag, APJ antagonist, CCR6 antagonist)
CC(C)=CCC[C@H](C)CC1Cc2[nH]c(=S)[nH]c(=O)c2C(c2ccc(Cl)cc2)O1 (some centres undefined)	none (no result: APJ ag, APJ antagonist, CCR6 antagonist)
CC(C)CN=Cc1c(O)c([N+](=O)[O-])cc2oc3c(c12)CCCC3	none
Cc1ccc(Cc2cnc(NC(=O)/C(C#N)=C/c3ccc(-c4ccc([N+](=O)[O-])cc4)o3)s2)cc1	CCR6 antagonist 58.6
CCOc1ccc2nc(NC(=O)Nc3ccccc3)sc2c1	none
O=S(=O)(O)c1cc(Cl)cc(N=Nc2ccc(O)cc2O)c1O	none (no result: APJ ag, APJ antagonist)
COc1ccnc(CSC(N)=Nc2cccc(C(F)(F)F)c2)c1	CCR6 antagonist 53 (no result: APJ ag, APJ antagonist)
O=C(N/C(=C\c1ccc(Br)cc1)C(=O)N1CCOCC1)c1ccco1	none
CC(=O)OCCCNc1cc(SCc2ccco2)c2nonc2c1[N+](=O)[O-]	CCR6 antagonist 55
Cc1c(C(=O)NC(=S)Nc2ccc(NC(=O)c3cccs3)cc2)cccc1[N+](=O)[O-]	CCR6 antagonist 58
COc1ccc(S(=O)(=O)CCc2nnc(NC(=O)c3ccc(F)cc3)s2)cc1	none
COc1ccccc1N=Nc1ccc(O)c2ncccc12	CCR6 antagonist 54
Nc1[nH]n2c(=O)cc(-c3ccccc3)nc2c1N=Nc1ccccc1	CCR6 antagonist 51
CN(C)S(=O)(=O)c1ccc(C(=O)Nc2nc(-c3cccs3)cs2)cc1	EBI2 antag 77.2
O=C(N/N=C\c1cc(Br)ccc1O)c1ccc(S(=O)(=O)N2CCCCC2)cc1	EBI2 antag 58
O=C(CSc1ncccn1)N1CCN(S(=O)(=O)c2ccccc2)CC1	none
O=C(N/N=C/c1cc(Cl)ccc1O)c1ccc(Br)cc1	EBI2 antag 48 (no result: APJ ag, APJ antagonist)
COC(=O)C1(Cc2cc(-c3ccccc3)no2)CCN(C(=O)OC(C)(C)C)CC1	none
Cc1ccc(OCCC(=O)OCC(=O)Nc2c(C)nn(-c3ccccc3)c2C)cc1	none
C/C(=N/Nc1ccc([N+](=O)[O-])cc1)c1c[nH]c2ccccc12	CCR6 antagonist 70.4
CN(C)c1ccc(/C=C2\c3ccccc3C(=O)N2c2ccccc2)cn1	none (no result: APJ ag, APJ antagonist, CCR6 antagonist)
CSc1ccc(/C=N/N2CCN(Cc3ccc(Cl)cc3)CC2)cc1	none
CN(C)c1ccc(/C=C/C=C2/SC(=S)N(c3ccccc3)C2=O)cc1	CXCR6 inh 52.5
CCN(CC)c1ccc(C(=S)N2CCN(c3ccccc3)CC2)cc1	EBI2 antag 63.9
CC1=CC(C)(C)Nc2ccc(OC(=O)c3ccco3)cc21	CCR6 antagonist 52
CCCN1C(=O)/C(=C2\SC(=S)N(c3c(C)n(C)n(-c4ccccc4)c3=O)C2=O)c2ccccc21	CCR6 antagonist 51 (no result: EBI2 antag, CXCR6 inh)
CC1(C)Cc2c(c(N3CCOCC3)nc3sc4c(NCc5ccccc5)nnnc4c23)CS1	EBI2 antag 76
Cc1ccc(-c2nnc(CCC(=O)NCc3csc(C)n3)o2)s1	none
O=C1C(Cl)=C(Nc2ccccc2)C(=O)c2ccccc21	CCR6 antagonist 53 (no result: APJ ag, APJ antagonist)
CC(C)(C)C1=CC(=Nc2ccccc2N)C=C(C(C)(C)C)C1=O	CCR6 antagonist 67
Cc1cc(C)n(-c2nc(SCC(=O)O)c3c4c(sc3n2)COC(C)(C)C4)n1	none
O=C(N/N=C/c1ccccc1O)c1cccc(C(F)(F)F)c1	EBI2 antag 59
O=C(/C=C/c1cc(Br)ccc1O)c1ccco1	CCR6 antagonist 64
Cc1cccc(OCCC(=O)OCC(=O)Nc2c(C)nn(-c3ccccc3)c2C)c1	none
CC1=C(C(=O)OCc2ccccc2)C(c2ccccc2[N+](=O)[O-])NC(=O)N1C (centres undefined)	none
CC(C(=O)NCCS(=O)(=O)c1ccc(Br)cc1)S(=O)(=O)c1ccc(Cl)cc1 (centres undefined)	none
O=C(c1ccccc1)N1CCN(Cc2ccc3c(c2)OCO3)CC1	none
Cc1ccc2nc3cc([N+](=O)[O-])cc([N+](=O)[O-])c3cc2c1	EBI2 antag 53 (no result: APJ ag, APJ antagonist)
COc1ccc(C(=O)Nc2nc(C)cc(C)n2)cc1[N+](=O)[O-]	none
COc1ccc(NC(=O)Cn2ncn3nc(-c4ccc(OC)cc4)cc3c2=O)cc1	none
COc1ccc(CCNC(=O)COC(=O)c2cccs2)cc1	none
CCOc1ccc(NC(=S)Nc2ccc3nsnc3c2)cc1	EBI2 antag 52.7
O=C1Nc2ccccc2/C1=C\C(=O)c1ccccc1	EBI2 antag 61.2
Cc1cc(OC(C)C(=O)N2CCN(c3ccc(F)cc3)CC2)c2c(C)c(C)c(=O)oc2c1 (centres undefined)	none
C/C(=C\C(=O)c1ccc(Br)cc1)NNC(=O)c1ccc(O)cc1	none
COc1ccc(CN(C(=O)/C=C/C(=O)c2ccc(OC)cc2O)C(C(=O)NC2CCCCC2)c2ccncc2)cc1 (centres undefined)	none
O=C(Sc1cccc2cccnc12)c1ccc(F)cc1	APJ antagonist 44 (no result: EBI2 antag, CXCR6 inh, CCR6 antagonist)
C=C1CC2(OC1=O)c1ccccc1CCc1ccccc12	CXCR6 inh 45, CCR6 antagonist 68 (no result: APJ ag, APJ antagonist)
O=C1N[C@H](Cc2ccccc2)COC(=O)[C@H](Cc2ccc(F)cc2)CC/C=C/C[C@H]1CC(=O)N(CCO)Cc1ccccc1	CXCR6 inh 41
CC(=O)Nc1ccnn1C1CCN(C(=O)c2cccc(C)c2C)CC1	none
Cc1cc(/C=C(\C#N)C(=O)NCCc2c[nH]c3ccccc23)c(C)n1C	none
O=C(/C=C/c1ccccc1Cl)NCCc1ccccc1	none
Cc1nn(-c2ccccc2)c(C)c1/C=N/NC(=O)c1cnccn1	none
Cc1ccc(Cl)cc1NC1=C/C(=N\S(=O)(=O)c2cccs2)c2ccccc2C1=O	CCR6 antagonist 59
O=S(=O)(Nc1ccc(N=Nc2ccc(O)c3ccccc23)cc1)c1ccccc1	EBI2 antag 46.9, CCR6 antagonist 60.5
